Assay results gathered from unrelated publications.
Lines come from different studies, so protocols differ.
Target: Mitogen-activated protein kinase kinase kinase 9 (MAP3K9, Homo sapiens, UniProt P80192)

| Compound | assay | conditions | remaining binding [%] |
| --- | --- | --- | --- |
| CN(C)c1ncnc(-c2ccc3nc(Nc4cc(CN5CCN(C(=O)CC(F)(F)F)CC5)ccn4)[nH]c3c2)c1Cl | cell-free assay, competition with immobilised ligand | 1 µM | 90 |
| CNC(=O)[C@@H]1CC[C@@H](n2c(-c3ccc4cnccc4c3)nc3ccc(C(=O)NCc4cccc(C(N)=O)c4)cc32)C1 | binding, competition with immobilised ligand | 1 µM | 100 |
| CN(C)c1nccc(-c2cnc3ncccn23)n1 | binding | 1 µM | 65 |
| O=C(NCCCN1CCOCC1)c1ccc(Nc2nccc(-c3cc4ccccc4s3)n2)cc1 | binding, competition with immobilised ligand | 1 µM | 14 |
| Cc1cnn2ncc(-c3ccnc(N(C)C)n3)c2c1 | binding | 1 µM | 100 |
| Cc1nccc(COC(=O)N2C[C@@H]3[C@@H](CNC(=O)c4ccc5[nH]nnc5c4)[C@@H]3C2)n1 | cell-free assay, competition with immobilised ligand | 1 µM | 89 |
| C[C@@H]1CN(c2ccc3ncc(-c4ccc5[nH]nc(C6CC6)c5c4)n3n2)C[C@H](C)O1 | binding, competition with immobilised ligand | 50 nM | 96 |
| N#Cc1ccc(Nc2ccc3[nH]c(=O)[nH]c3c2)c(Cl)c1 | cell-free assay, competition with immobilised ligand | 1 µM | 100 |
| O=C(NCC1CCOCC1)c1n[nH]cc1NC(=O)c1c(F)cccc1F | binding, competition with immobilised ligand | 1 µM | 100 |
| O=C(NCCCN1CCOCC1)c1ccc(Nc2ncc(Cl)c(-c3ccc(Cl)s3)n2)cc1 | binding, competition with immobilised ligand | 1 µM | 11 |
| N#Cc1ccccc1CSc1nnc2c(n1)[nH]c1ccccc12 | binding, competition with immobilised ligand | 10 µM | 98 |
| O=C(c1ccc(Nc2nccc(-c3cc4ccccc4s3)n2)cc1)N1CCC(N2CCCC2)CC1 | binding, competition with immobilised ligand | 1 µM | 27 |
| C[C@H]1CCN(c2nccc(-c3cnn4ncccc34)n2)C1 | binding | 1 µM | 100 |
| CC(C)(C)c1ccc(-c2nc(CBr)nn2-c2cccc(O)c2)cc1 | cell-free assay, competition with immobilised ligand | 10 µM | 91 |
| CC1CCCN1c1nccc(-c2cnn3ncccc23)n1 (stereo not shown) | binding | 1 µM | 100 |
| C[C@@H](c1ccc(-n2cnc3c(N)ncnc32)cc1)N1CCc2nn(C)c(Cc3ccccc3)c2C1=O | binding, competition with immobilised ligand | 0.1 µM | 95 |
| Nc1c(C(=O)NCc2ccc(C(=O)NCCCC3CCCCC3)cc2)cnn1-c1ccccc1 | cell-free assay, competition with immobilised ligand | 0.1 µM | 96 |
| c1cncc(-c2cccc(Nc3nccc(NC4CCCCC4)n3)c2)c1 | binding, competition with immobilised ligand | 10 µM | 19 |
| CN(C)c1ncc(F)c(-c2cnn3ncccc23)n1 | binding | 1 µM | 100 |
| Cc1cc(C)c(-n2ccn3nc(-c4cccnc4)cc23)cc1NC(=O)c1cc(C#N)cc(S(F)(F)(F)(F)F)c1 | cell-free assay, competition with immobilised ligand | 0.1 µM | 79.5 |
| CN(c1nccc(-c2cnn3ncccc23)n1)C1CC1 | binding | 1 µM | 85 |
| CN(C)C(=O)Cn1cc(-c2nc([C@@](C)(c3ccc(-c4cnc(N)nc4)cc3)C3CC3)no2)cn1 | cell-free assay, competition with immobilised ligand | 1 µM | 100 |
| FC(F)(F)Oc1cccc(-c2cnc3ccc(-c4ccncc4)nn23)c1 | cell-free assay, competition with immobilised ligand | 5 µM | 77 |
| O=C(NS(=O)(=O)c1ccc(NCC2CCOCC2)c([N+](=O)[O-])c1)c1ccc(N2CCN(Cc3ccc(C(F)(F)F)cc3-c3ccc(Cl)cc3)CC2)cc1Oc1cnc2[nH]ccc2c1 | cell-free assay, competition with immobilised ligand | 1 µM | 100 |
| COc1cnc(Nc2cccc(S(N)(=O)=O)c2)nc1N1CCN(c2ccccc2)CC1 | binding, competition with immobilised ligand | 1 µM | 73 |
